Publication PMC4036123 (Cancer chemotherapy and pharmacology, 2014)
Where two headings read alike, the source gives them in different places.

What was measured:
[1] = system: proteasome chymotrypsin-like activity; assay: Proteasome-Glo assay in intact MM cells, chymotrypsin-like activity; type: cell-based, human; settings: read-out: Chymotrypsin-like IC50, 24 hours incubation
Summary of the method: (§1)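 MM.1S, MM.1R and RPMI-8226 human myeloma lines were grown in RPMI medium with 10% FBS and antibiotics. Activity was read as luminescence with the Proteasome-Glo kit, following the manufacturer's protocol.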

[2] = system: proteasome trypsin-like activity; assay: Proteasome-Glo assay in intact MM cells, trypsin-like activity; type: cell-based, human; settings: read-out: Trypsin-like IC50, 24 hours incubation
Summary of the method: as §1

U266 cells = assay: Cellular proliferation assay; type: cell-based; settings: Homo sapiens, U-266, 48 h, read-out: IC50 (cell viability)
RPMI-8226 cells = assay: Cellular proliferation assay; type: cell-based; settings: Homo sapiens, RPMI-8226, 48 h, read-out: IC50 (cell viability)
MM.1S cells = assay: In vitro cell invasion assay; type: cell-based, human; settings: MM.1S cells pretreated at IC50 value, Matrigel invasion chamber

CC(C)C[C@H](NC(=O)[C@H](Cc1ccccc1)NC(=O)c1cnccn1)B(O)O [Bortezomib]
IC50 ([1]; MM1R cell line): […] | IC50 ([1]; MM1S cell line): […] | IC50 ([1]; RPMI822G cell line): […] | IC50 ([1]; U266 cell line): […] | IC50 ([2]; MM1R cell line): > 18 nM | IC50 ([2]; MM1S cell line): > 18 nM | IC50 ([2]; RPMI822G cell line): > 18 nM | IC50 ([2]; U266 cell line): > 18 nM | IC50 (U266 cells): 13.5 nM | IC50 (RPMI-8226 cells): […] | inhibition of invasiveness compared to control (MM.1S cells): 37.42%
